An excerpt weighted towards active compounds, which were near 1.7% of everything screened.
Cneo AK release – causes C. neoformans cell lysis; adenylate kinase release luminescence, 4 h; normalised: neutral wells 0, clomiphene wells 100; lysis activity, % at 15 µM; 0.2% of 360,000 active; AID 651654;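 active = mean lysis activity across replicates of at least 80%, whatever share of replicates individually reach that level; inactive = mean lysis activity below 80%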
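Material: C. neoformans cells; Schedule: 4 h static compound exposure, 37 °C, read 1 h post-reagent; Measured by: adenylate kinase release luminescence; Read-out: signal increase indicating cell lysis; Controls: Clomiphene as positive lysis control.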
CaV13 ICDI inh – Disruptors of the CACNA1D IQ motif to Ca2+-dependent inactivation inhibitor domain association, primary screening, Förster resonance energy transfer in intact living …; AID 743397; 0.098% of 340,000 active; inhibition, % at 12.3 µM; HEK cells, CFP/YFP FRET ICDI-IQ, plate reader, 10 min; percent FRET-ratio fall versus neutral wells;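 active = mean replicate inhibition of at least 30% and at least 1% of replicates passing that level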;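 also: 0% = median of the neutral control wells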
rRNA inh HTS – selective bacterial rRNA inhibition in E. coli. E. coli WT GFP vs humanized-ribosome RFP mutants, fluorescence, 24 h; active compounds read low; DMSO median 0, no signal -100. GFP signal change (wild-type ribosome), % (no concentration beside the values). 1.6% of 350,000 active;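 active = significant combined selectivity score with lowered wild-type GFP, culture density cut under 30%, mutant RFP and density less affected; inactive = any of these conditions unmet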
F508del corr – correctors of CFTR F508del function in bronchial epithelial cells; activity (quench increase), % at 7.58 µM; 0.36% of 350,000 active; AID 720511; CFBE cells, YFP halide quenching; stimulated with forskolin plus potentiator P3; % fluorescence drop versus neutral controls;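 active = mean added fluorescence quench of at least 8% versus neutral control, with both replicates also reaching 8%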;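 also: cells transiently co-express mutant CFTR-F508del with the halide-sensitive YFP; corrector assay measuring rescue of mutant channel to the surface after 24 h compound exposure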
Starred values were filed as active, the others as inactive; nt = no result shown; ! = a repeat was not active.

SMILES | Cneo AK release | CaV13 ICDI inh | rRNA inh HTS | F508del corr
CNC(=O)C[C@@H]1CC[C@@H]2[C@@H](COc3ccc(NC(=O)c4cc(F)cc(F)c4)cc3C(=O)N2C)O1 | 53 | nt | 6 | 2
COc1cccc([C@@H]2CC=C(C(=O)O)[C@H](c3ccc(Cl)cc3)N2S(=O)(=O)c2ccc(C)cc2)c1 | 0 | -4 | -2 | 1
O=C(C[n+]1cccc(CNC(=O)c2ccc(OC(F)F)cc2)c1)Nc1ccc(F)cc1 | nt | -3 | -19* | nt
C/C=C/c1ccc([C@@H]2[C@H]3CN(C(=O)Nc4ccc(OC)cc4)CCCCN3[C@H]2CO)cc1 | 114* | nt | 0 | 2
O=C(c1ccc([N+](=O)[O-])cc1)c1cc2ccc(O)cc2oc1=O | -3 | -16 | 3 | 2
CO[C@H]1CN(C)C(=O)c2cc(NC(=O)C3CC3)ccc2OC[C@H](C)N(C)C[C@@H]1C | -11 | nt | 3 | 3
CC(C)(C)NC(=O)c1cccc2c1-c1ccccc1C2=O | 0 | -7 | 9 | 10*
CCN1CCN(Cc2ccc(C(=O)Nc3ccc(C)c(NCc4cnc(NC(=O)OC)cn4)c3)cc2C(F)(F)F)CC1 | 9 | -3 | -17*! | -5
C#CC[N+](CC)(CC)CC#Cc1ccccc1 | -2 | -17 | 16 | 2
COc1ccc(-c2nc3ccccc3nc2-c2ccc(OC)cc2)cc1 | 1 | -20 | -5 | -2
CN1CCN(C(=O)C[C@@H]2CC[C@@H]3[C@H](COc4ccc(NC(=O)C5CCCCC5)cc4C(=O)N3C)O2)CC1 | -3 | nt | -1 | 2
N/C(=N\OC(=O)Nc1cccc(C(F)(F)F)c1)c1ccno1 | 6 | -5 | -51* | 0
COc1ccc(NS(=O)(=O)c2ccc(Cl)c(NC(=O)c3cccnc3Cl)c2)cc1 | -2 | 1 | -20 | -3
C[C@@H]1CN([C@@H](C)CO)C(=O)c2cc(NC(=O)Nc3ccc(F)cc3)ccc2O[C@@H](C)CCCCO[C@H]1CN(C)S(=O)(=O)c1ccccc1 | 101* | nt | 6 | -4
CC(C)c1csc2nc3n(c(=O)c12)CCCCC3 | 1 | 0 | -33* | -1
CC1CCN(C(=O)c2ccc3c(c2)C(=O)c2ccccc2-3)CC1 | 0 | -6 | -14 | -3
COC(=O)C[C@H]1CC[C@H]2[C@@H](COc3ccc(NC(=O)c4ccccc4OC)cc3C(=O)N2C)O1 | nt | nt | 1 | -1
COc1cc2c(cc1OC)CN(C(=O)/C=C/c1ccc([N+](=O)[O-])cc1)CC2 | -4 | -3 | -17* | -4
COc1ccccc1-c1noc2ncnc(Nc3ccc4c(c3)OCO4)c12 | 2 | -11 | 7 | 0
COc1ccc(OCC(O)CN(CC(O)COc2ccc(OC)cc2)c2cccc(O)c2)cc1 (stereo not drawn) | -1 | -2 | -30* | 0
O=C(Nc1cc(S(=O)(=O)N2CCOCC2)ccc1N1CCOCC1)c1ccccc1[N+](=O)[O-] | -2 | -2 | 6 | 1
C[C@H]1CCCCO[C@@H](CN(C)Cc2ccncc2)[C@@H](C)CN([C@@H](C)CO)C(=O)c2cc(NC(=O)Nc3ccccc3)ccc2O1 | 99* | nt | -1 | 1
CCC(=O)N[C@@H]1CC[C@@H](CCNS(=O)(=O)c2ccc(Cl)cc2)O[C@@H]1CO | -1 | nt | 1 | -8
O=C(Nc1ccccn1)c1ccc(Cl)c(S(=O)(=O)N2CCc3ccccc32)c1 | 1 | -2 | -28* | 4
C[C@@H]1CCCCO[C@@H](CN(C)Cc2ccccc2)[C@H](C)CN([C@H](C)CO)C(=O)c2cc(N(C)C)ccc2O1 | nt | nt | 2 | 3
SMILES | Cneo AK release | CaV13 ICDI inh | rRNA inh HTS | F508del corr
COc1ccc(S(=O)(=O)N[C@@H]2C=C[C@@H](CC(=O)N3CCC(Cc4ccccc4)CC3)O[C@H]2CO)cc1 | 95* | nt | -21 | 0
CCN1C(=O)[C@H]2[C@@H](c3ccc(-c4ccc(Cl)c(Cl)c4)cc3)N[C@@](C)(C(=O)OC)[C@H]2C1=O | 1 | -11 | -2 | 8.2*
CN1c2ccccc2-c2nc3ccccc3n2C1c1ccccn1 (stereo not drawn) | 0 | nt | nt | nt
CC1(C)CC(=O)C=C(c2ccc(COC(=O)Cc3ccccc3)cc2)C1=O | 1 | -6 | -22* | -7
C[C@@H]1CN([C@H](C)CO)S(=O)(=O)c2ccc(-c3ccc(C#N)cc3)cc2O[C@H]1CN(C)Cc1ccccn1 | -1 | nt | -6 | 12*
O=C(CN1CCN(C(c2ccccc2)c2ccccc2)CC1)N1CCN(c2ccccc2)CC1 | -1 | -5 | -38* | 0
Cn1cccc1/C=C1\SC(=S)N(NC(=O)c2ccccc2)C1=O | nt | -6 | -7 | 3
CCN1C(=O)[C@H]2[C@@H](c3ccc(C)cc3)N[C@]3(CCCN(Cc4ccc(Cl)cc4)C3=O)[C@H]2C1=O | nt | -9 | -20* | 2
CO[C@H](CN(C)S(=O)(=O)c1ccc(C)cc1)[C@H](C)CN([C@H](C)CO)S(=O)(=O)c1cccc(Cl)c1 | 11 | nt | -5 | 3
CC[C@@H]1C/C=C\C[C@@H](c2ccc(F)cc2)NC(=O)CCC(=O)N1 | nt | nt | 0 | nt
O=C(CSCc1c(Cl)cccc1Cl)Nc1cccnc1 | -2 | 8 | -24* | 4
CCOc1ccccc1-n1c(SCC(=O)Nc2nccs2)nnc1-c1ccoc1C | 1 | -5 | nt | nt
O=C(CSc1nc2cc(Cl)ccc2s1)c1ccco1 | -1 | -7 | -21* | 3
CO[C@@H]1CN(C)C(=O)c2cc(NC(=O)NC(C)C)ccc2OC[C@H](C)N(Cc2cncnc2)C[C@H]1C | 0 | nt | 3 | -2
Cc1ccc(OCCC(=O)OCC(=O)NCCc2ccccc2)cc1 | nt | -2 | -22* | -1
Cc1ccc(C2CC(=O)C=C(NCc3ccccc3)C2)cc1 (stereo not drawn) | 0 | -4 | -32* | 6
C[C@@H]1CN([C@H](C)CO)C(=O)c2cc(NC(=O)CCC(F)(F)F)ccc2O[C@@H](C)CCCCO[C@@H]1CN(C)Cc1ccncc1 | nt | nt | 0 | -1
Cc1nc(N2CCCCC2)c(C#N)c(C)c1[N+](=O)[O-] | nt | -5 | -33* | -2
CCN(Cc1ccccc1)C(=O)c1cc(-c2ccc(OC)c(OC)c2)nc2ccccc12 | 0 | -2 | -8 | 0
COc1cccc(CSc2nnc(CSc3nc4nc(C)cc(C)n4n3)s2)c1 | 2 | -8 | -29* | 3
CN1OC[C@@H]2CN(C(=O)CCc3ccccc3)[C@H](c3ccc(-n4ccnc4)cc3)C[C@@H]21 | -2 | -6 | 8 | -2
Cc1ccc(C2=NS(=O)(=O)N(C)C(C(=O)NC3CCCCC3)=C2)cc1 | -1 | 22 | -4 | -4
c1ccc(CSc2nc3ccccc3[nH]2)cc1 | -8 | -6 | -22* | -2
COCC(=O)NC[C@H]1N[C@H](CO)[C@@H]1c1ccc(C2=CCCC2)cc1 | 108* | nt | 3 | 4
CC1Sc2ccc(C(=O)Nc3ncccc3O)cc2NC1=O (stereo not drawn) | -10 | -6 | 4 | -3
COc1ccc(CN(C)C[C@@H]2Oc3c(NS(=O)(=O)c4ccc(Cl)cc4)cccc3C(=O)N([C@@H](C)CO)C[C@H]2C)cc1 | 1 | nt | 1 | 3
CCOc1ccccc1N1CCN(C(=O)c2cc3c(C)cc(C)cc3[nH]2)CC1 | -1 | -4 | 4 | -3
CN1CCN(CC(=O)Nc2nc3ccccc3s2)CC1 | 0 | -3 | 11 | 1
CC(C)NC(=O)N(C)C[C@@H]1OCCCC[C@@H](C)Oc2ccc(NC(=O)CCC(F)(F)F)cc2C(=O)N([C@H](C)CO)C[C@H]1C | nt | nt | -1 | -2
C[C@@H]1CN([C@H](C)CO)C(=O)c2cccc(NC(=O)C3CC3)c2O[C@H]1CN(C)Cc1ccc(C(=O)O)cc1 | 97* | nt | 3 | 2
